In brackets after ≈: the same amount, converted by molar mass. A value given as a limit tells only on which side of the number the result lay.

One data set has as its target T1, Orexin receptor type 2 (Homo sapiens, UniProt O43614).
T1 sequence (O43614 whole entry): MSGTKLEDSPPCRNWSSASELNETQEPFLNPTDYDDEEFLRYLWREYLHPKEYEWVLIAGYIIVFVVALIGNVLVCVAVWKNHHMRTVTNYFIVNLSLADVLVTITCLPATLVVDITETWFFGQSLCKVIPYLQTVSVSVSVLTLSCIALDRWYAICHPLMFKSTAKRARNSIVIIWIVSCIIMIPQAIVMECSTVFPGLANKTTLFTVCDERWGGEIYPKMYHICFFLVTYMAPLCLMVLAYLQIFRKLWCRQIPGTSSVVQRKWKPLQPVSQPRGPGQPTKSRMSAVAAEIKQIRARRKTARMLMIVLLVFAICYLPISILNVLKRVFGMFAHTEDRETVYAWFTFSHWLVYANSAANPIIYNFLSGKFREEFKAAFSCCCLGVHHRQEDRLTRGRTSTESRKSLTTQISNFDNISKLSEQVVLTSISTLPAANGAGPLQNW
Put plainly: Binding affinity to human OX2R by radioligand displacement binding assay.

Data set [1] concerns the target T2, Orexin/Hypocretin receptor type 1 (Homo sapiens, UniProt O43613).
T2 sequence (O43613 whole entry): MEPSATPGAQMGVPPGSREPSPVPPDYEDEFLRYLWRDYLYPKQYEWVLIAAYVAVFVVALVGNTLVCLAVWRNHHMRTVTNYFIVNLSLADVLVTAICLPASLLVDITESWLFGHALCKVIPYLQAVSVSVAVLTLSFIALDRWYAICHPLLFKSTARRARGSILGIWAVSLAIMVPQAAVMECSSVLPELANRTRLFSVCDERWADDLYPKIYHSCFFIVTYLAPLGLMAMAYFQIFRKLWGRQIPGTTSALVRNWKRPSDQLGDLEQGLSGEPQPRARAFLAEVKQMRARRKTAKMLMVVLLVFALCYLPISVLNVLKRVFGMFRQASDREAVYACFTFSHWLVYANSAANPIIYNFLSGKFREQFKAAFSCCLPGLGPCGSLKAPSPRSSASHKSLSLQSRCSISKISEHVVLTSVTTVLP
As to the kind of experiment: Binding affinity to human OX1R by radioligand displacement binding assay. The method in brief: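 Ki values come from single experiments run in triplicate.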

Another data set concerns the target CYP3A (Homo sapiens, UniProt P08684+P20815+P24462+Q9HB55). Put plainly: Time dependent inhibition of CYP3A in human liver microsomes assessed as enzyme activity using midazolam as substrate at 10 uM incubated for 30 mins prior to substrate addition for 10 mins by LC-MS/MS analysis. Format: ADME. On the set-up: scale not given: the % may be the effect or the level left. The note with it: probe midazolam, read-out: Activity. The method in brief: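 Test compound at 10 μM preincubated 30 min at 37 °C with human liver microsomes (0.2 mg/mL), with or without an NADPH-generating system. Mixture then diluted 10-fold into a marker-substrate cocktail plus NADPH system and incubated 10 min at 37 °C. Midazolam served as the CYP3A probe. Metabolites measured by LC−MS/MS. Result is the residual activity with NADPH relative to without, as % of control.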

Data set [2] is described as follows: Aqueous solubility of the compound in Dulbecco's phosphate buffered saline at pH 7.4 by DMSO solution precipitation method. The data set is classed as physicochemical. The method in brief:
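Solubility in Dulbecco's PBS at pH 7.4, measured at room temperature by precipitation from a DMSO solution.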

Data set [3] can be described thus: Activity at P-gp (unknown origin) assessed as corrected flux ratio. The data set is classed as ADME. The conditions noted are these: human. The essentials: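 Reported as corrected flux ratio, i.e. the MDR1 flux ratio divided by the PK1 flux ratio.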

For the compound `CCn1cc(OC[C@]2(c3ccccc3)C[C@@H]2C(=O)Nc2ccc(C#N)cn2)c(C)n1`, the Ki (on Orexin receptor type 2; in data set [1]) was more than 2 µM throughout.

On to `Cc1ncc(OC[C@@]2(c3ccccc3)C[C@H]2C(=O)Nc2ccc(C#N)cn2)c(C)n1`, for which the figures for the inhibition constant (Ki) (on Orexin receptor type 2; in data set [1]) were 0.049 µM and 2.49 µM, respectively. Also, on CYP3A, the activity at 10 min, 10 µM worked out at 96%. Moreover, the solubility (kinetic) in data set [2] worked out at 80 µM (≈ 32 µg/mL). In addition, in data set [3], the Ratio is on record as 2.7.

In the case of `CCc1nc(C)ncc1OC[C@@]1(c2ccccc2)C[C@H]1C(=O)Nc1ccc(C#N)cn1`, the results for the Ki (at Orexin receptor type 2; in data set [1]) were 0.007 µM and 0.121 µM, respectively. In addition, the activity at 10 min, 10 µM at CYP3A amounted to 91%. The compound further displayed a solubility (kinetic) in data set [2] of 44 µM (≈ 18.2 µg/mL). The Ratio in data set [3] was determined as 2.1.

On to `Cc1cnc(OC[C@@]2(c3ccccc3)C[C@H]2C(=O)Nc2ccc(C#N)cn2)c(C)n1`, for which the Ki on Orexin receptor type 2 came out at 0.021 µM; in data set [1] it was 0.073 µM. Further, the activity at 10 min, 10 µM on CYP3A worked out at 97%. In data set [2], the kinetic solubility came out at 47 µM (≈ 18.8 µg/mL). The Ratio in data set [3] worked out at 1.3.

Regarding `COCc1nc(C)ncc1OC[C@@]1(c2ccccc2)C[C@H]1C(=O)Nc1ccc(C#N)cn1`, the Ki came to 0.009 µM at Orexin receptor type 2 and 0.043 µM in data set [1]. Also, the activity at 10 min, 10 µM at CYP3A was 92%. For the same compound, in data set [2], the solubility (kinetic) was 93 µM (≈ 39.9 µg/mL). For the same compound, the Ratio in data set [3] came out at 4.

In the case of `Cc1ncc(OC[C@@]2(c3ccccc3)C[C@H]2C(=O)Nc2ccccn2)c(C)n1`, the Ki came to 0.08 µM on Orexin receptor type 2 and 1.02 µM in data set [1]. In addition, at CYP3A, the activity at 10 min, 10 µM is 99%. Besides, the Ratio in data set [3] is 1.9.

As to `Cc1ncc(OC[C@@]2(c3ccccc3)C[C@H]2C(=O)Nc2cccnc2)c(C)n1`, the Ki turned out to be 0.05 µM at Orexin receptor type 2 and 0.391 µM in data set [1]. Further, the activity at 10 min, 10 µM at CYP3A came to 104%. Also, the Ratio in data set [3] is recorded as 4.4.

As to `Cc1ncc(OC[C@@]2(c3ccccc3)C[C@H]2C(=O)Nc2ccncc2)c(C)n1`, the Ki on Orexin receptor type 2 stood at 0.163 µM; in data set [1] it was 1.58 µM. Moreover, on CYP3A, the activity at 10 min, 10 µM amounted to 110%. Also, in data set [3], the Ratio was 6.

`Cc1ncc(OC[C@@]2(c3ccccc3)C[C@H]2C(=O)Nc2cccc(F)n2)c(C)n1`: the Ki on Orexin receptor type 2 was found to be 0.056 µM; in data set [1] it was 0.138 µM. Further, the activity at 10 min, 10 µM on CYP3A was 94%. Also, the Ratio in data set [3] is listed as 1.4.

As for `Cc1ccc(NC(=O)[C@@H]2C[C@@]2(COc2cnc(C)nc2C)c2ccccc2)nc1`, the values for the Ki (at Orexin receptor type 2; in data set [1]) were 0.034 µM and 0.124 µM, respectively. For the same compound, at CYP3A, the activity at 10 min, 10 µM came out at 22%. Also, in data set [3], the Ratio was found to be 1.3.

`Cc1ccnc(NC(=O)[C@@H]2C[C@@]2(COc2cnc(C)nc2C)c2ccccc2)c1`: the Ki at Orexin receptor type 2 turned out to be 0.029 µM; in data set [1], 0.224 µM. Also, the activity at 10 min, 10 µM on CYP3A was determined as 90%. In data set [3], the Ratio was 1.5.

For the compound `COc1cc(NC(=O)[C@@H]2C[C@@]2(COc2cnc(C)nc2C)c2ccccc2)ncc1F`, the inhibition constant (Ki) at Orexin receptor type 2 was 0.006 µM; in data set [1], 0.003 µM. For the same compound, the activity at 10 min, 10 µM on CYP3A amounted to 86%. In addition, in data set [3], the Ratio came out at 1.6.

Turning to `Cc1ncc(OC[C@@]2(c3ccc(F)c(F)c3)C[C@H]2C(=O)Nc2ccc(F)cn2)c(C)n1`, the Ki amounted to 0.004 µM at Orexin receptor type 2 and 0.014 µM in data set [1]. For the same compound, the activity at 10 min, 10 µM at CYP3A turned out to be 75%.

`Cc1ccc(OCC2(c3ccccc3)CC2C(=O)Nc2ccc(C#N)cn2)c(C)n1` (racemic): the Ki at Orexin receptor type 2 was 0.222 µM; in data set [1], 0.938 µM. The activity at 10 min, 10 µM on CYP3A was 34%. In data set [2], the solubility (kinetic) is 22 µM (≈ 8.77 µg/mL).

As to `Cc1cc(OCC2(c3ccccc3)CC2C(=O)Nc2ccc(C#N)cn2)cc(C)n1` (racemic), the inhibition constant (Ki) (at Orexin receptor type 2; in data set [1]) was more than 2 µM in each case. The activity at 10 min, 10 µM at CYP3A amounted to 94%.

`Cc1nn(C)cc1OCC1(c2ccccc2)CC1C(=O)Nc1ccc(C#N)cn1` (racemic): the inhibition constant (Ki) was 0.204 µM on Orexin receptor type 2 and more than 2 µM in data set [1]. Also, at CYP3A, the activity at 10 min, 10 µM was found to be 85%. Further, the kinetic solubility in data set [2] stood at 85 µM (≈ 32.9 µg/mL).

For the origin of these results see ChEMBL document CHEMBL3585325, “Discovery of (1R,2S)-2-{[(2,4-Dimethylpyrimidin-5-yl)oxy]methyl}-2-(3-fluorophenyl)-N-(5-fluoropyridin-2-yl)cyclopropanecarboxamide (E2006): A Potent and Efficacious Oral Orexin Receptor Antagonist” (J Med Chem, 2015).
